Assay outcomes: PubChem BioAssay, several laboratories
AI-2 QS modul – modulators of Vibrio harveyi AI-2 quorum sensing system; actives 0.4% (n = 300,000); Vibrio harveyi JMH597 AI-2 luminescence/OD600 ratio, 9 h; active compounds read low; strain lacks LuxN and CqsS sensors; 0 = neutral-control median; activity change, % at 7.5 µM; in the data active = activity change below about -75%, passing the limit was not always enough; inconclusive = no clear call, values can overlap the other calls;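 note: luminescence divided by OD600 gain over 9 h not by final OD600 alone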
p-CIP stab down – p/CIP protein destabilization; Q05BA5; decrease of EGFP signal, % at 10 µM; F442A p/CIP-EGFP cells, EGFP fluorescence, 16 h; AID 1984; actives 0.01% (n = 290,000);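 active = EGFP signal decrease of at least 30% at 10 µM or well 3 SD below plate mean, unless failing retest; inactive = the rest, including hits failing retest or dose response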
T cruzi inh – blocks replication of Trypanosoma cruzi. AID 1885. T. cruzi beta-gal in NIH3T3, luminescence, 90 h. inhibition, % (concentration not given with the values). actives 1.4% (n = 300,000);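 active = mean inhibition across valid replicates above about 55%, limit read from the data; inconclusive = mean below that limit but half or more replicates reach it; inactive = mean below it, under half of replicates reach it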;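 note: signal also drops with host cell toxicity which is not excluded here; higher percent means less beta-gal luminescence so fewer parasites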
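System – NIH/3T3 host cells with β-galactosidase reporter T. cruzi · Doses – single 50 nL compound addition per well in DMSO · Reagent – 5000 T. cruzi trypomastigotes/well · Medium – Low-serum DMEM with 2% FBS · Timing – ≥90 h infection period, 3 h prior cell attachment · Evaluation – parasite load inhibition, % · Technique – GalScreen luminescence, 60 min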
UBC13 polyUb – inhibitors of human UBC13 polyubiquitin chain formation; P61088; TR-FRET; inhibition, % at 20 µM; actives 0.47% (n = 330,000); in the data active = inhibition above about 45%, passing the limit was not always enough; inconclusive = no clear call, values can overlap the other calls
Target sequence (P61088 whole entry, looked up): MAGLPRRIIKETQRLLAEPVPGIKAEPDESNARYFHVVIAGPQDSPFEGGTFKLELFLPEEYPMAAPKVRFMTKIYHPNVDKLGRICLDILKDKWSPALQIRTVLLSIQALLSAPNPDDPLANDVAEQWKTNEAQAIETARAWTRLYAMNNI
PP1 counter – blocks human PP1-alpha phosphatase, a PP5 counter-screen | P62136 | purified PP1alpha, OMFP fluorescence | inhibition, % at 6.7 µM | actives 0.9% (n = 320,000) | AID 2235;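 active = inhibition above the mean inhibition of all tested compounds plus 3 SD, computed separately for each screening campaign, cut at about 15% in these data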
Casp3 UBC13 ctr – counter-screen for UBC13 inhibitors: human caspase-3 inhibition | shares compounds with UBC13 polyUb | Recombinant caspase-3, Caspase-Glo 3/7 luminescence, 60 min | actives 4% (n = 1,400) | inhibition, % at 20 µM;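 active = mean inhibition across replicates above about 26%, limit read from the data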
Target sequence (P42574 whole entry, looked up): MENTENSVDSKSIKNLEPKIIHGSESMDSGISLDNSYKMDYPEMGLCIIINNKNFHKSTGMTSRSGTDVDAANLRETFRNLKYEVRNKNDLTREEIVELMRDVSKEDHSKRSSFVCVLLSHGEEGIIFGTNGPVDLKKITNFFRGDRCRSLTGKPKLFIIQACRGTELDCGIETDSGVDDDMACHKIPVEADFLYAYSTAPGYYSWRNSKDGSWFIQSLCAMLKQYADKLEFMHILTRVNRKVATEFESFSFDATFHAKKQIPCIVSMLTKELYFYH
UBC13 conf – human UBC13 polyubiquitin inhibition, confirmed | shares compounds with UBC13 polyUb | UBC13 polyubiquitination, TR-FRET, biochemical | inhibition, % at 10 µM | actives 68% (n = 1,400) | AID 488859; in the data active = inhibition above about 45%; inconclusive = no clear call, values can overlap the other calls
Large screens that a line does not name were inactive (follow-up assays come after a bar, where shown). Sampled rows, rich in hits. Any-hit rate of the full collection: about 2.8%.

COC(=O)C1=C(C)N(Cc2ccccc2)C(=NCCc2c[nH]c3ccccc23)N[C@H]1c1cccc(F)c1	UBC13 polyUb 62 (no result: AI-2 QS modul, p-CIP stab down, T cruzi inh, PP1 counter) | Casp3 UBC13 ctr inactive | UBC13 conf 64
Cc1ccc(C(=O)N/N=C\c2ccc([N+](=O)[O-])s2)cn1	T cruzi inh inconclusive
C#CCOCCOCCOCCNc1nc(N2CCN(C(=O)[C@H](CCCN=C(N)N)n3cc(C(N)[C@@H](C)CC)nn3)CC2)nc(N2CCN(C(=O)[C@H](CCCCN)n3cc([C@@H](N)CC(N)=O)nn3)CC2)n1 (stereo partly specified)	UBC13 polyUb 50 (no result: AI-2 QS modul, p-CIP stab down, T cruzi inh, PP1 counter) | Casp3 UBC13 ctr inactive | UBC13 conf inactive
O=C(COC(=O)c1cc(-c2ccc(F)cc2)nc2ccccc12)NCC1CCCO1 (stereo unspecified)	none
COC(=O)C1=C(C)N(CC2CC2)C(=NCc2cccc(Cl)c2)N[C@H]1c1ccccc1	UBC13 polyUb 54 | Casp3 UBC13 ctr inactive | UBC13 conf inactive
CCn1cc(C(=O)NCc2ccco2)c(=O)c2cc(S(=O)(=O)N3CCCCCC3)ccc21	none
COc1ccc(C[C@H]2CN3C(=NC[C@@H]3Cc3ccccc3)N2CCNC(=O)CCC2CCCCC2)cc1	UBC13 polyUb 78 | Casp3 UBC13 ctr inactive | UBC13 conf 69
CN1CC2=Cc3ccccc3OC23Oc2ccccc2C=C3C1	UBC13 polyUb 85 | Casp3 UBC13 ctr inactive | UBC13 conf 94
Cc1cc(C)nc(N/N=C/C=C/c2ccccc2)n1	none
CSc1ccc(CCNC(=O)Cn2ncc3c([nH]c4ccccc43)c2=O)cc1	none
COc1ccc(C[C@H]2CN3C(=NC[C@@H]3C(C)C)N2CCNC(=O)CCC2CCCCC2)cc1	UBC13 polyUb 53 | Casp3 UBC13 ctr inactive | UBC13 conf inactive
CSc1sc(-c2nnc(SCC(=O)Nc3ccccc3)n2C)c2c1C=CCC2	UBC13 polyUb 54 | Casp3 UBC13 ctr inactive | UBC13 conf inconclusive
O=C(N/N=C/c1ccccn1)c1cc(-c2ccccc2Cl)n[nH]1	UBC13 polyUb 47 | Casp3 UBC13 ctr inactive | UBC13 conf inactive
CC(=O)N1CCN(C(=O)COC(=O)/C=C/c2ccccc2[N+](=O)[O-])CC1	none (no result: AI-2 QS modul, p-CIP stab down, T cruzi inh, PP1 counter)
O=C(Nc1ccc(C2=NCCN2)cc1)c1ccc(C(=O)Nc2ccc(C3=NCCN3)cc2)c([N+](=O)[O-])c1	UBC13 polyUb 107 | Casp3 UBC13 ctr inactive | UBC13 conf 123
Cc1nc(SCC(=O)N2CCCC2=O)nc(C)c1C	none (no result: AI-2 QS modul, p-CIP stab down, T cruzi inh, PP1 counter)
COc1ccc(CCNC(=S)N2CCN(S(=O)(=O)c3ccc(C)cc3)CC2)cc1	none (no result: p-CIP stab down)
Cc1ccc(-n2cnc(N)c2C(=O)c2cccc([N+](=O)[O-])c2)cc1	none
CCOC(=O)N1CCC(NC(=O)c2cc(C)c3c(C)nn(-c4ccccc4)c3n2)CC1	UBC13 polyUb 45 | Casp3 UBC13 ctr inactive | UBC13 conf inactive
O=C(O)c1ccccc1C(=O)Nc1cc(-c2ccccc2)[nH]n1	none
COc1ccc(OCC(=O)NNC(=S)NC(=O)C2CC2)cc1	AI-2 QS modul inconclusive, UBC13 polyUb 79 (no result: PP1 counter) | Casp3 UBC13 ctr inactive | UBC13 conf 101
CCNC(=S)NCc1ccc(OC)c(OC)c1	none
CC(C)c1ccc(NC(=O)C(c2ccccc2)N(C)C(=O)CCc2c[nH]c3ccccc23)cc1 (stereo unspecified)	none (no result: p-CIP stab down)
O=C(C1CCC(CNS(=O)(=O)c2ccccc2)CC1)N1CCOCC1 (stereo unspecified)	none
O=C(Nc1ccccc1C(F)(F)F)c1cc2ccccc2o1	none
